Assay [1] addresses Integrin alpha-V/beta-3 (Homo sapiens, UniProt P05106+P06756). Nature of the assay: Inhibition of integrin alphavbeta3 mediated cell adhesion of human M21 cells to vitronectin. It is filed as cell-based. The method, boiled down: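 Non-tissue-culture plastic 96-well plates were coated overnight with 2 µg/ml vitronectin. M21 cells were seeded with or without graded compound concentrations and allowed to adhere for 1 h at 37 °C. Adherent cells were fixed and stained, and the plates were read at 570 nm. Inhibition was calculated with compound-free wells as 100% adhesion.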

In assay [2] the test system is M21. Nature of the assay: Inhibition of human M21 cell migration assessed by measuring migration distance after 16 hrs at 30 uM by scrape motility assay. The assay is classed as functional. The method, boiled down: (§1)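 Scrape motility assay with M21 melanoma cells on vitronectin-coated plates, treated with compound at 7.5, 15.0 or 30.0 µM. Migration distance was measured by phase-contrast microscopy at 8 h or 16 h. Percent inhibition was taken against untreated cells. Means ± SD of nine determinations from three independent experiments.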

Assay [3] relates to HUVEC. Nature of the assay: Inhibition of bFGF-induced capillary-like structure formation in HUVECs at 30 uM after 6 hrs. It is filed as functional, cell-based. The note with it: Homo sapiens. The method, boiled down: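 HUVECs in ECM gel stimulated with 100 ng/ml bFGF, with or without compound, for 6 h. PBS served as the unstimulated control. Capillary-like structures were viewed by phase-contrast microscopy.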

Assay [4] relates to M21. Nature of the assay: Inhibition of human M21 cell migration after 8 hrs at 30 uM by scrape motility assay. It is filed as functional. The note with it: M21, 8 h. The method, boiled down:
as §1

Assay [5] concerns M21. Nature of the assay: Inhibition of human M21 cell migration assessed by measuring migration distance after 8 hrs at 7.5 uM by scrape motility assay. The assay is classed as functional. The method, boiled down:
as §1

For assay [6], the system named is M21. Kind of assay: Inhibition of human M21 cell migration assessed by measuring migration distance after 8 hrs at 15 uM by scrape motility assay. It is filed as functional. The method, boiled down: as §1
Assay [7] has as its system M21. Nature of the assay: Inhibition of human M21 cell migration assessed by measuring migration distance after 8 hrs at 30 uM by scrape motility assay. It is filed as functional. The method, boiled down:
as §1

Assay [8] deals with M21. Kind of assay: Inhibition of human M21 cell migration after 8 hrs at 15 uM by scrape motility assay. The note with it: M21, 8 h. It is filed as functional. The method, boiled down:
as §1

Assay [9] concerns M21. Nature of the assay: Inhibition of human M21 cell migration after 8 hrs at 7.5 uM by scrape motility assay. It is filed as functional. The note with it: M21, 8 h. The method, boiled down: as §1
Assay [10] concerns M21. Nature of the assay: Inhibition of human M21 cell migration at 15 uM after 16 hrs by scrape motility assay. The note with it: M21, 16 h. The assay is classed as functional. The method, boiled down: as §1
Assay [11] has as its system M21. Kind of assay: Inhibition of human M21 cell migration at 30 uM after 16 hrs by scrape motility assay. The assay is classed as functional. The note with it: M21, 16 h. The method, boiled down: as §1
Assay [12] concerns M21. Kind of assay: Inhibition of human M21 cell migration at 7.5 uM after 16 hrs by scrape motility assay. It is filed as functional. The note with it: M21, 16 h. The method, boiled down: as §1
Assay [13] relates to M21. Nature of the assay: Inhibition of human M21 cell migration assessed by measuring migration distance after 16 hrs at 7.5 uM by scrape motility assay. The assay is classed as functional. A digest of the protocol:
as §1

Assay [14] concerns M21. Kind of assay: Inhibition of human M21 cell migration assessed by measuring migration distance after 16 hrs at 15 uM by scrape motility assay. It is filed as functional. A digest of the protocol: as §1

SMILES strings stand for the structures. The source made the active and inactive calls. The calls are words filed in the database; no cut-off is given here.

Sequence of Integrin alpha-V/beta-3 (P05106 27-788 limits assumed): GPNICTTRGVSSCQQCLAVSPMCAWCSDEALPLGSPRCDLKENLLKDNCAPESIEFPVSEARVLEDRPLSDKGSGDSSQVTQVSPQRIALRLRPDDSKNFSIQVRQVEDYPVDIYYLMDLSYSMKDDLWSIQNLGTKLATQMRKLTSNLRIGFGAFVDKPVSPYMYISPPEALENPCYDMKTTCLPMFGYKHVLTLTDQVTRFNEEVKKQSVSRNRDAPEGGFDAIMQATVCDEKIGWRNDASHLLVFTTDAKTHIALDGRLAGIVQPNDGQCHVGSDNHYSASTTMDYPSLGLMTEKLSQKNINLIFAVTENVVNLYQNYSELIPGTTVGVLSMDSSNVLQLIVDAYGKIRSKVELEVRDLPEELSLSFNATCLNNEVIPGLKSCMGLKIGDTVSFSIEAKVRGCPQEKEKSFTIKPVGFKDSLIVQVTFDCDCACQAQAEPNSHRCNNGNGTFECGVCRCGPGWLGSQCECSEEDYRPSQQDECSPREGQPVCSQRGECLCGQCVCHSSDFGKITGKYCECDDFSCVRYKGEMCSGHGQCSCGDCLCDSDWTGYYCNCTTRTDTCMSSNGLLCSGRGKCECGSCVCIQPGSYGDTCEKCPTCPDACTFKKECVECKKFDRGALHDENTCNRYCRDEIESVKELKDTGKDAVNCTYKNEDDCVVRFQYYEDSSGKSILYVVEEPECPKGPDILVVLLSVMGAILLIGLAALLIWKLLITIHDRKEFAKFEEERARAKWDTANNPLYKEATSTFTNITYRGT
Sequence of Integrin alpha-V/beta-3 (P06756 31-889 limits assumed): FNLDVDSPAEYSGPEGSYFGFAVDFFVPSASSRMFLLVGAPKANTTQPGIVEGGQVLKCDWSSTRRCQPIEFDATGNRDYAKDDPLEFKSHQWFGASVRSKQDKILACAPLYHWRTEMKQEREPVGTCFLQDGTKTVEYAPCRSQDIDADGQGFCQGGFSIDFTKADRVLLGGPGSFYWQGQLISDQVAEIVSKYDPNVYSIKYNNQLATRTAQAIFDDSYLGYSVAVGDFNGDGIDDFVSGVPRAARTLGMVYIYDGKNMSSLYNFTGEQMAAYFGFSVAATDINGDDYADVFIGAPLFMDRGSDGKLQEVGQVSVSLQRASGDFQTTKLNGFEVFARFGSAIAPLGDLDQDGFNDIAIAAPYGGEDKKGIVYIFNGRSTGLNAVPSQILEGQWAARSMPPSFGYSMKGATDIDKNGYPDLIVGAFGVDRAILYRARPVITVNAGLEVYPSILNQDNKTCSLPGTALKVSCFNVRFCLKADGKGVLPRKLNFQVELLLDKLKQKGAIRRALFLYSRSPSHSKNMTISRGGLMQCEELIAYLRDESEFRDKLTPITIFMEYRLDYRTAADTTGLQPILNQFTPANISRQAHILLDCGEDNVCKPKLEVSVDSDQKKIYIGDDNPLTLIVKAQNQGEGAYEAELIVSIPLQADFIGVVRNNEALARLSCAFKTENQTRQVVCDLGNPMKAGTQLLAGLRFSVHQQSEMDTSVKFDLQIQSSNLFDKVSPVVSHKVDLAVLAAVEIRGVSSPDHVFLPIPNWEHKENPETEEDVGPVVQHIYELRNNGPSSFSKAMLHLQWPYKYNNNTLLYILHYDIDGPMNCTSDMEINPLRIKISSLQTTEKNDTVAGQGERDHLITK
Sequence of Integrin alpha-V/beta-3 (P06756 891-1048 limits assumed): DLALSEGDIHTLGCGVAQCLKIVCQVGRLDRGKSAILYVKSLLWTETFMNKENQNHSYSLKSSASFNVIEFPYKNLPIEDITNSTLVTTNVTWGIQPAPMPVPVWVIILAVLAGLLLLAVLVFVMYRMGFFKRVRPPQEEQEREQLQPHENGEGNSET

Consider `N=C(N)NC(=N)Nc1cccc(Cl)c1Cl`, for which the IC50 in [1] turned out to be 87.3 µM. The same measure, in the same setting: the figure for `Cn1cnnc1SCC(=O)Nc1ccc(-c2nc3ccc(NC(=O)CSc4nncn4C)cc3o2)c(O)c1` is 162 µM; for `N=C(N)N=C(N)Nc1cc(Cl)cc(Cl)c1` it is 33.5 µM. Same read-out and setting: the value for `CCOc1ccccc1N=C(N)N=C(N)N` was above 200 µM.

`N=C(N)NC(=N)Nc1cc(C(F)(F)F)cc(C(F)(F)F)c1` showed an IC50 in assay [1] of 39.5 µM. Same read-out and setting: the figure for `N=C(N)NC(=N)Nc1ccccc1` [PHENYL BIGUANIDE] is above 200 µM. The same measure, in the same setting: the value for `COc1cc(NS(=O)(=O)c2ccc(N/C=C3\C(=O)N(c4ccc(I)cc4)N=C3C)cc2)nc(OC)n1` was 53.5 µM; that for `CSc1ccccc1N=C(N)N=C(N)N` was above 200 µM. On the same count and under the same terms, the figure for `N=C(N)NC(=N)Nc1ccc(F)c(Cl)c1` is 97.3 µM; for `COc1cc(NS(=O)(=O)c2ccc(NC(=O)COc3ccc(Cl)cc3Cl)cc2)nc(OC)n1` it is 137 µM; for `CCOC(=O)c1cccc(N=C(N)N=C(N)N)c1` it is above 200 µM. `N=C(N)NC(=N)Nc1cc(C(F)(F)F)ccc1Cl` displayed an IC50 in assay [1] of 127 µM. Still for that read-out and setting: the figure for `N=C(N)NC(=N)Nc1cccc(Cl)c1` is 191 µM. Turning to `N=C(N)NC(=N)Nc1ccc(Cl)c(Cl)c1`, the Activity in [2] turned out to be 16.7 um; in [5], 27.8 um; in assay [6] it was 8.3 um; in [7], 1.1 um; in assay [13], 72.2 um; in assay [14], 38.9 um. The outcome in assay [3] was Active. The compound also displayed an IC50 in assay [1] of 38.5 µM. Further, the inhibition at 30 µM in assay [4] came out at 96.4%; in assay [11], 86%. In addition, the figures for the inhibition at 15 µM in [8] and in [10] were 73.1% and 67.4%, respectively. The inhibition at 7.5 µM in assay [9] is 9.1%; in assay [12], 39.5%. Compound `N=C(N)NC(=N)Nc1ccc(Cl)cc1Cl` showed an IC50 in assay [1] of 66.9 µM.

`N=C(N)NC(=N)Nc1ccc(Cl)cc1` [4-CHLOROPHENYLBIGUANIDE] returned an IC50 in assay [1] of 149 µM. The same measure, in the same setting: the value for `COc1cc(/C=C2\C(=O)N(c3ccc(C(=O)O)cc3)N=C2C)ccc1OC(=O)c1ccccc1` was 143 µM; that for `CCOc1cc(/C=c2\sc3nc4c(C)cccc4n3c2=O)cc(Br)c1OCC(=O)O` was 132 µM; that for `N=C(N)NC(=N)Nc1ccc(SC(F)(F)F)cc1` was 101 µM. The same measure, in the same setting: the figure for `CSc1cccc(NC(=N)NC(=N)N)c1` is above 200 µM; for `Cc1ccc(Cl)cc1N=C(N)N=C(N)N` it is above 200 µM; for `NC(N)=NC(N)=Nc1cc(Cl)ccc1Cl` it is 100 µM.

In the case of `N=C(N)NC(=N)Nc1ccccc1Cl`, the IC50 in assay [1] was above 200 µM. `NC(N)=NC(N)=Nc1ccc(SC(F)F)cc1` displayed an IC50 in [1] of 178 µM. The same measure, in the same setting: the value for `O=C(Nc1ccccc1C(=O)O)c1ccc(N2C(=O)c3ccc(Oc4ccc([N+](=O)[O-])cc4)cc3C2=O)cc1` was 180 µM.

One may read the IC50 as the point on the concentration scale where inhibition reaches its midpoint. Low readings indicate greater potency, high ones weaker potency. Usually inhibition stands for the change of the read-out against control, counted positive when it falls. Read a low inhibition as a response near the control.

Source of the values: ChEMBL document CHEMBL1139751, “Discovery of small molecule inhibitors of integrin alphavbeta3 through structure-based virtual screening” (Bioorg Med Chem Lett, 2006).
